Data: ChEMBL document CHEMBL1240333, “Surveying polypeptide and protein domain conformation and association with FlAsH and ReAsH” (Nat Chem Biol, 2007)
Calls of active or inactive are those of the source. The rule behind the calls is not given here. Peptide text beside a SMILES is read from it.

Legend:
Transcription factor Jun [1] = target: T1, Transcription factor Jun (Homo sapiens, UniProt P05412); assay: Binding affinity to c-Jun homodimer containing bipartite tetracysteine motif at 100 nM
Transcription factor Jun [2] = target: T1, Transcription factor Jun; assay: Binding affinity to wild type c-Jun homodimer by circular dichroism spectroscopy
Transcription factor Jun [3] = target: T1, Transcription factor Jun; assay: Binding affinity to wild-type c-Jun homodimer at by circular dichroism spectroscopy
Transcription factor Jun [4] = target: T1, Transcription factor Jun; assay: Binding affinity to c-Jun homodimer containing bipartite tetracysteine motif at 25 nM
Procedure, shortened: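 Fluorescence titration: 25 nM FlAsH or ReAsH titrated with increasing synthetic peptide or protein domain in 100 mM Tris-HCl pH 7.8 with 3.5 mM TCEP, 1 mM EDT, 1 mM EDTA. Emission read at 530 ± 12.5 nm (FlAsH) or 630 ± 17.5 nm (ReAsH) after reaching equilibrium, tracked over time. Apparent Kd taken from intensity versus concentration. Points are means of ≥3 independent titrations ± s.d.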

T1 sequence (P05412 whole entry): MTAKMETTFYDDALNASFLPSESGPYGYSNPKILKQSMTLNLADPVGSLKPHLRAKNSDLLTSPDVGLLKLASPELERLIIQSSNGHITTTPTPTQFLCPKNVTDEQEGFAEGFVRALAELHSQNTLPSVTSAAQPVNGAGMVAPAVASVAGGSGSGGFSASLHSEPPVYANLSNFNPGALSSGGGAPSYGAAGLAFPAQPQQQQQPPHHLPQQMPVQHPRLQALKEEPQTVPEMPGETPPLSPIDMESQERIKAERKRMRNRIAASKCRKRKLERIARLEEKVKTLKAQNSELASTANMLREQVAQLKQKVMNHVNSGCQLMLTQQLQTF

CC[C@H](C)[C@H](NC(=O)[C@H](CCCNC(=N)N)NC(=O)[C@H](Cc1c[nH]c2ccccc12)NC(C)=O)C(=O)N[C@@H](C)C(=O)N[C@@H](CCCNC(=N)N)C(=O)N[C@@H](CC(C)C)C(=O)N[C@@H](CCC(=O)O)C(=O)N[C@@H](CCC(=O)O)C(=O)N[C@@H](CCCCN)C(=O)N[C@H](C(=O)N[C@@H](CCCCN)C(=O)N[C@H](C(=O)N[C@@H](CC(C)C)C(=O)N[C@@H](CCCCN)C(=O)N[C@@H](C)C(=O)N[C@@H](CCC(N)=O)C(=O)N[C@@H](CC(N)=O)C(=O)N[C@@H](CO)C(=O)N[C@@H](CCC(=O)O)C(=O)N[C@@H](CC(C)C)C(=O)N[C@@H](C)C(=O)N[C@@H](CO)C(=O)N[C@H](C(=O)N[C@@H](C)C(=O)N[C@@H](CC(N)=O)C(=O)N[C@@H](CCSC)C(=O)N[C@@H](CC(C)C)C(=O)N[C@@H](CCCNC(=N)N)C(=O)N[C@@H](CCC(=O)O)C(=O)N[C@@H](CCC(N)=O)C(=O)N[C@H](C(=O)N[C@@H](C)C(=O)N[C@@H](CCC(N)=O)C(=O)N[C@@H](CC(C)C)C(=O)N[C@@H](CCCCN)C(=O)N[C@@H](CCC(N)=O)C(=O)N[C@@H](CCCCN)C(=O)N[C@H](C(=O)N[C@@H](CS)C(=O)N[C@@H](CS)C(N)=O)C(C)C)C(C)C)[C@@H](C)O)[C@@H](C)O)C(C)C (Ac-WRIARLEEKVKTLKAQNSELASTANMLREQVAQLKQKVCC-NH2)
Activity (Transcription factor Jun [1]): Active
Activity (Transcription factor Jun [2]): inactive
Kd (Transcription factor Jun [3]): 10 µM
Activity (Transcription factor Jun [4]): Active
